Laboratory results published in ChEMBL document CHEMBL2150909, “Imidazo[1,2-a]pyridines: orally active positive allosteric modulators of the metabotropic glutamate 2 receptor” (J Med Chem, 2012).
Active and inactive are the calls of the source. No cut-off for these calls is given here.

Experiments:
[1] = Plasma concentration in Sprague-Dawley rat at 10 mg/kg, sc after 4 hrs; type: ADME, organism-based; design: dose 10 mg/kg, route subcutaneous
In short: (§1)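 Male Sprague−Dawley rats given 10 mg/kg subcutaneously, vehicle 20% HP-β-CD at pH 4. Plasma (ng/mL) and brain (ng/g) drug levels determined at the listed post-dose time; B/P ratio derived from them. Values are geometric means of at least two runs ± SEM.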

[2] = molecular target: T1, Metabotropic glutamate receptor 2 (Homo sapiens, UniProt Q14416); assay: Agonist activity at human mGlu 2 expressed in CHO cells assessed as [35S]GTPgammaS binding by liquid scintillation analysis; type: functional, cell-based
In short: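 Membranes from butyrate-stimulated (5 mM, 24 h) CHO cells expressing human mGlu2. Preincubated 30 min at 30 °C in HEPES pH 7.4 with NaCl, MgCl2, 50 μM GDP and saponin; modulator 0.3 nM–50 μM, no added glutamate. [35S]GTPγS 0.1 nM final, 30 min at 30 °C, filtered, scintillation counted. Nonspecific binding defined with cold GTP; 11 concentrations in duplicate, ≥3 curves.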

[3] = molecular target: T2, Metabotropic glutamate receptor 7 (Homo sapiens, UniProt Q14831); assay: Agonist activity at human mGlu 7 expressed in HEK293 cells by Ca+2 assay; type: functional, cell-based
[4] = AUC (0 to infinity) in Sprague-Dawley rat at 10 mg/kg, po and 2.5 mg/kg, iv; type: ADME, organism-based; conditions: plasma
In short: (§2)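 Rat PK: compounds formulated in 20% HP-β-CD at pH 4 and given orally and intravenously. Values are geometric means of at least two runs ± SEM.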

[5] = Tmax in Sprague-Dawley rat at 10 mg/kg, po and 2.5 mg/kg, iv; type: ADME, organism-based; conditions: in vivo; in short: as §2
[6] = Ratio of drug level in brain to plasma of Sprague-Dawley rat at 10 mg/kg, sc after 4 hrs; type: ADME, organism-based; design: dose 10 mg/kg, route subcutaneous; conditions: brain and plasma, read-out: BPR; in short: as §1
[7] = molecular target: Metabotropic glutamate receptor 6 (Rattus norvegicus) (UniProt P35349); assay: Agonist activity at rat mGlu 6 expressed in CHO cells assessed as [35S]GTPgammaS binding by liquid scintillation counting; type: functional, cell-based
In short: (§3)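 [35S]GTPγS functional assays on human mGlu4 or rat mGlu6 receptors expressed in L929 or CHO cells; agonist and antagonist modes tested at 10 μM.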

[8] = Drug uptake in Sprague-Dawley rat brain at 10 mg/kg, sc after 2 hrs; type: ADME, organism-based; design: dose 10 mg/kg, route subcutaneous; conditions: read-out: Drug uptake
In short: (§4)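 Brain exposure in male Sprague-Dawley rats after a 10 mg/kg subcutaneous dose, vehicle 20% HP-β-CD at pH 4. Brain level measured in ng/g alongside plasma in ng/mL; geometric mean of at least two runs ± SEM.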

[9] = Half life in Sprague-Dawley rat at 10 mg/kg, po and 2.5 mg/kg, iv; type: ADME, organism-based; conditions: in vivo; in short: as §2
[10] = molecular target: T1, Metabotropic glutamate receptor 2; assay: Agonist activity at human mGlu 2 expressed in CHO cells by PAM assay relative to glutamate; type: functional, cell-based
In short: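 The assay measured [35S]GTPγS binding to membranes from CHO cells expressing human mGluR2. Cells were butyrate-stimulated (5 mM, 24 h) before membranes were prepared. Membranes were preincubated for 30 min at 30 °C in HEPES pH 7.4 buffer (NaCl, MgCl2, 50 μM GDP) with compound (0.3 nM–50 μM, 11 concentrations) plus EC25 glutamate. [35S]GTPγS (0.1 nM final) was then added for 30 min at 30 °C. Bound label was collected by filtration and counted. Runs were done at least in triplicate with duplicate points, and a four-parameter logistic fit gave the values.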

[11] = molecular target: Metabotropic glutamate receptor 8 (Homo sapiens) (UniProt O00222); assay: Antagonist activity at human mGlu 8 expressed in HEK293 cells at 10 uM by Ca+2 assay; type: functional, cell-based
In short: (§5)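 Ca2+ assays on human mGlu1, mGlu3, mGlu5, mGlu7 or mGlu8 receptors, each expressed in HEK293 cells; compound tested at 10 μM for agonist and antagonist activity.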

[12] = Metabolic stability of human liver microsomes assessed as compound metabolized at 5 uM after 15 mins; type: ADME, Microsome; conditions: read-out: Drug metabolism
In short: (§6)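 Test compound at 5 μM incubated 15 min with rat or human liver microsomes; read-out is percent of compound metabolized.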

[13] = Clearance in Sprague-Dawley rat at 10 mg/kg, po and 2.5 mg/kg, iv; type: ADME, organism-based; conditions: in vivo
[14] = Ratio of drug level in brain to plasma of Sprague-Dawley rat at 10 mg/kg, sc after 2 hrs; type: ADME, organism-based; design: dose 10 mg/kg, route subcutaneous; conditions: read-out: BPR; in short: as §1
[15] = molecular target: Metabotropic glutamate receptor 4 (Homo sapiens) (UniProt Q14833); assay: Agonist activity at human mGlu 4 expressed in L929 cells assessed as [35S]GTPgammaS binding by liquid scintillation counting; type: functional, cell-based; in short: as §3
[16] = molecular target: Metabotropic glutamate receptor 4 (Homo sapiens) (UniProt Q14833); assay: Antagonist activity at human mGlu 4 expressed in L929 cells assessed inhibition of [35S]GTPgammaS binding by liquid scintillation counting; type: functional, cell-based; in short: as §3
[17] = molecular target: Metabotropic glutamate receptor 6 (Rattus norvegicus) (UniProt P35349); assay: Antagonist activity at rat mGlu 6 expressed in CHO cells assessed as inhibition of [35S]GTPgammaS binding by liquid scintillation counting; type: functional, cell-based; in short: as §3
[18] = Cmax in Sprague-Dawley rat at 10 mg/kg, po and 2.5 mg/kg, iv; type: ADME, organism-based; conditions: in vivo; in short: as §2
[19] = molecular target: Metabotropic glutamate receptor 5 (Homo sapiens) (UniProt P41594); assay: Agonist activity at human mGlu 5 expressed in HEK293 cells at 10 uM by Ca+2 assay; type: functional, cell-based; in short: as §5
[20] = Oral bioavailability in Sprague-Dawley rat at 10 mg/kg; type: ADME, organism-based; conditions: in vivo
In short: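 Male Sprague-Dawley rats given 10 mg/kg orally and/or 1.25 mg/kg intravenously; compound formulated in 20% HP-β-CD at pH 4. Cmax, tmax, AUC0−inf, t1/2, clearance and oral bioavailability F derived from plasma levels; geometric mean of at least two runs ± SEM.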

[21] = Metabolic stability of Sprague-Dawley rat liver microsomes assessed as compound metabolized at 5 uM after 15 mins; type: ADME, Microsome; conditions: read-out: Drug metabolism; in short: as §6
[22] = molecular target: Metabotropic glutamate receptor 5 (Homo sapiens) (UniProt P41594); assay: Antagonist activity at human mGlu 5 expressed in HEK293 cells at 10 uM by Ca+2 assay; type: functional, cell-based; in short: as §5
[23] = Plasma concentration in Sprague-Dawley rat at 10 mg/kg, sc after 1 hr; type: ADME, organism-based; design: dose 10 mg/kg, route subcutaneous; in short: as §1
[24] = molecular target: Metabotropic glutamate receptor 3 (Homo sapiens) (UniProt Q14832); assay: Agonist activity at human mGlu 3 expressed in HEK293 cells at 10 uM by Ca+2 assay; type: functional, cell-based; in short: as §5
[25] = molecular target: T2, Metabotropic glutamate receptor 7; assay: Antagonist activity at human mGlu 7 expressed in HEK293 cells at 10 uM by Ca+2 assay; type: functional, cell-based; in short: as §5
[26] = Ratio of drug level in brain to plasma of Sprague-Dawley rat at 10 mg/kg, sc after 1 hr; type: ADME, organism-based; design: dose 10 mg/kg, route subcutaneous; conditions: read-out: BPR; in short: as §1
[27] = molecular target: Metabotropic glutamate receptor 1 (Homo sapiens) (UniProt Q13255); assay: Agonist activity at human mGlu 1 expressed in HEK293 cells at 10 uM by Ca+2 assay; type: functional, cell-based; in short: as §5
[28] = Drug uptake in Sprague-Dawley rat brain at 10 mg/kg, sc after 4 hrs; type: ADME, organism-based; design: dose 10 mg/kg, route subcutaneous; conditions: read-out: Drug uptake; in short: as §4
[29] = molecular target: Metabotropic glutamate receptor 3 (Homo sapiens) (UniProt Q14832); assay: Antagonist activity at human mGlu 3 expressed in HEK293 cells at 10 uM by Ca+2 assay; type: functional, cell-based; in short: as §5
[30] = molecular target: Metabotropic glutamate receptor 1 (Homo sapiens) (UniProt Q13255); assay: Antagonist activity at human mGlu 1 expressed in HEK293 cells at 10 uM by Ca+2 assay; type: functional, cell-based; in short: as §5
[31] = molecular target: Metabotropic glutamate receptor 8 (Homo sapiens) (UniProt O00222); assay: Agonist activity at human mGlu 8 expressed in HEK293 cells at 10 uM by Ca+2 assay; type: functional, cell-based; in short: as §5
[32] = Plasma concentration in Sprague-Dawley rat at 10 mg/kg, sc after 2 hrs; type: ADME, organism-based; design: dose 10 mg/kg, route subcutaneous; in short: as §1
[33] = Drug uptake in Sprague-Dawley rat brain at 10 mg/kg, sc after 1 hr; type: ADME, organism-based; design: dose 10 mg/kg, route subcutaneous; conditions: read-out: Drug uptake; in short: as §4

Chain of Metabotropic glutamate receptor 4 (Homo sapiens) (Q14833 whole entry): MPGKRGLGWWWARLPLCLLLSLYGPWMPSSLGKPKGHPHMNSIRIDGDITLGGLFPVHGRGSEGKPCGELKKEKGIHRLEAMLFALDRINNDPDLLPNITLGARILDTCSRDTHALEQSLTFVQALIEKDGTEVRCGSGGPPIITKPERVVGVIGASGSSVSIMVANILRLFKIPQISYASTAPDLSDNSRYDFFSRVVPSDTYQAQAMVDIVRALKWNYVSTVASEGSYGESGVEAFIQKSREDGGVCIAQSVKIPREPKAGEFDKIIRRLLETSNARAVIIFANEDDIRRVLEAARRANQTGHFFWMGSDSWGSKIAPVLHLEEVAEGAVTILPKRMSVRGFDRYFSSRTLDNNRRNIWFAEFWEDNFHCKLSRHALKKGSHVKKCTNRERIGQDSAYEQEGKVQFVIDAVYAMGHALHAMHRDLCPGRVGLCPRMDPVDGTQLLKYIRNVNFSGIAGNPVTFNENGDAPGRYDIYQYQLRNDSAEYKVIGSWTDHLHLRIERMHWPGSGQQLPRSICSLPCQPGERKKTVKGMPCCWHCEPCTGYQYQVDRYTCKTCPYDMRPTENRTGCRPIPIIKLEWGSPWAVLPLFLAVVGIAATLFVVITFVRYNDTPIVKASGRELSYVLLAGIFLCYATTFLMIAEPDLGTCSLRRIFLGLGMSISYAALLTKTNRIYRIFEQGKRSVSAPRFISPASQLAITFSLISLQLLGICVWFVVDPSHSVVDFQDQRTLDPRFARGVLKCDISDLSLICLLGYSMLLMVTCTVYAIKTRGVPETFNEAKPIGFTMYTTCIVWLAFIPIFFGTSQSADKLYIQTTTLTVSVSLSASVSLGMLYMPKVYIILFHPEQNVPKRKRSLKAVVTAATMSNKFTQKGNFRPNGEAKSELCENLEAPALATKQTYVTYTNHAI
T2 sequence (Q14831 whole entry): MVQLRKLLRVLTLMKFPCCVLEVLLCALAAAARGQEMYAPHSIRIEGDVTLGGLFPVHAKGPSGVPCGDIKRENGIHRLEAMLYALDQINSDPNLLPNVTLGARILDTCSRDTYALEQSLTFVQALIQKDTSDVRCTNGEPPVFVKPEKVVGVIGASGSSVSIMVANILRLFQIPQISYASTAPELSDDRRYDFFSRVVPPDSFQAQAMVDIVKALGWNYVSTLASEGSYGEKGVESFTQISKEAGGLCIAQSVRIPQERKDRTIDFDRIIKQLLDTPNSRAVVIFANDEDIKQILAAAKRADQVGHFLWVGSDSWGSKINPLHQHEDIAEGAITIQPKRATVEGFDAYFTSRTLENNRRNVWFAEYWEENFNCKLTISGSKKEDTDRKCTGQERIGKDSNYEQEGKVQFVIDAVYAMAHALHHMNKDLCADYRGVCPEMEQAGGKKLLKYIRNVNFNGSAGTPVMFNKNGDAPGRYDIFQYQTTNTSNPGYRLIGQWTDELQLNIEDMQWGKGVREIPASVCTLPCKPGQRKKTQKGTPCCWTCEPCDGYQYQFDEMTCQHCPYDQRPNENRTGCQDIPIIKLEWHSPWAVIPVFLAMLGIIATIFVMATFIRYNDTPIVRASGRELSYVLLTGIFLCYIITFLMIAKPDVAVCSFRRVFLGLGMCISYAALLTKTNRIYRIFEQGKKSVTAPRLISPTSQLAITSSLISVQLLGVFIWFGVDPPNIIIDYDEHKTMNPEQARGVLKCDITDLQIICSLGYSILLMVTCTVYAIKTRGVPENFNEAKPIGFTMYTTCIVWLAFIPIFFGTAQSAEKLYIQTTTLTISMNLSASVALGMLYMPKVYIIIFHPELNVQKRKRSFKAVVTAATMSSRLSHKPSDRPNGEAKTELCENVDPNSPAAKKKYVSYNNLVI
Chain of Metabotropic glutamate receptor 5 (Homo sapiens) (P41594 21-1212 limits assumed): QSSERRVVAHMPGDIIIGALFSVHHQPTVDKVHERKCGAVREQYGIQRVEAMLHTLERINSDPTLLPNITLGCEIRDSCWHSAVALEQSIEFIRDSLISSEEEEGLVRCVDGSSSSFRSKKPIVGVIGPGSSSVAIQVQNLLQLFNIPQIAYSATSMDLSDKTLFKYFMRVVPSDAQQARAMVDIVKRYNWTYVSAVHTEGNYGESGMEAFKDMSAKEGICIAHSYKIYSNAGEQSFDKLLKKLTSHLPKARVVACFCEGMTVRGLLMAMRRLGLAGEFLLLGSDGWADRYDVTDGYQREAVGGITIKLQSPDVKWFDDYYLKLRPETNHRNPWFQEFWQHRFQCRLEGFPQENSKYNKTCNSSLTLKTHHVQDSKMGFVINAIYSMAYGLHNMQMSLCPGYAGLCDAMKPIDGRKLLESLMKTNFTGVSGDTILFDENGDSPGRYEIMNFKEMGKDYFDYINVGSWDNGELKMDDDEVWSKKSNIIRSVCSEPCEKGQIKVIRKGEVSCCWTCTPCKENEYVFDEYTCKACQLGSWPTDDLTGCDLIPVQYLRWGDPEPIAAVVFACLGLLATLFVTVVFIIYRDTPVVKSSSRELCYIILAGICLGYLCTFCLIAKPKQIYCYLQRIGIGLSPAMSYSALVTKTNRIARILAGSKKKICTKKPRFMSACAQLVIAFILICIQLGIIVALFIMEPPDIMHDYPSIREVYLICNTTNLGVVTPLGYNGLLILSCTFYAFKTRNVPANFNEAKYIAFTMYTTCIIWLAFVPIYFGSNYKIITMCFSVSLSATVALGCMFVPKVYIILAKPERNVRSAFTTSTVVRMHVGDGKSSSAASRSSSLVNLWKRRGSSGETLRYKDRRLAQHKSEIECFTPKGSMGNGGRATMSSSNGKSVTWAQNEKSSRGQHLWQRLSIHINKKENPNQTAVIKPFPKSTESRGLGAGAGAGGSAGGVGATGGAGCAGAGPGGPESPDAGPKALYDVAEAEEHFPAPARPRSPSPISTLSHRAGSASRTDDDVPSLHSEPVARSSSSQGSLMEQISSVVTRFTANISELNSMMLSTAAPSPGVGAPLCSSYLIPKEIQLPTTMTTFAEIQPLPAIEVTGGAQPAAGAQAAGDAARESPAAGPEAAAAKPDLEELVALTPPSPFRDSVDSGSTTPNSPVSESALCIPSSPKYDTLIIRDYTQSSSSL
Chain of Metabotropic glutamate receptor 6 (Rattus norvegicus) (P35349 whole entry): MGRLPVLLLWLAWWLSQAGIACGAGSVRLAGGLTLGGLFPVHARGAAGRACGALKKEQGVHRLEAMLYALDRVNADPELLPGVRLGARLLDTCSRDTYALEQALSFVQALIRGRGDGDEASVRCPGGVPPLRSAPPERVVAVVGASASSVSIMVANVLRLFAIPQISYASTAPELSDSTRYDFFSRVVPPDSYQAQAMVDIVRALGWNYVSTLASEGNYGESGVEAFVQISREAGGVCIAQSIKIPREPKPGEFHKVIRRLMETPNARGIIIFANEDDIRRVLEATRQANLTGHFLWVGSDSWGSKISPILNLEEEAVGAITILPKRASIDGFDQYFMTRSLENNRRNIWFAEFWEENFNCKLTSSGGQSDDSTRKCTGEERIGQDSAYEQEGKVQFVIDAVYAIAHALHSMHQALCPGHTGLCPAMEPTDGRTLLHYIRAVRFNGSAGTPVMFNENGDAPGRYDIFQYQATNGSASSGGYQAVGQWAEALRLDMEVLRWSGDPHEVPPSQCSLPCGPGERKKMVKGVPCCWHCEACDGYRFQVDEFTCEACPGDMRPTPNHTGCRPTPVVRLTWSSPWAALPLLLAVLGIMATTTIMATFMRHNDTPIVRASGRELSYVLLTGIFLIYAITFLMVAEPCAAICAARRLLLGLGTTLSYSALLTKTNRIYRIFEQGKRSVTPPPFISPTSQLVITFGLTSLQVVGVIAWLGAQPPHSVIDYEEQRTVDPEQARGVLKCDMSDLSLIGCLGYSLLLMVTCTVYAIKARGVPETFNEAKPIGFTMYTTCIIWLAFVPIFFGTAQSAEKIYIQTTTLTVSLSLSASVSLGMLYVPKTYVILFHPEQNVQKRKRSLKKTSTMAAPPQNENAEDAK
Chain of Metabotropic glutamate receptor 8 (Homo sapiens) (O00222 whole entry): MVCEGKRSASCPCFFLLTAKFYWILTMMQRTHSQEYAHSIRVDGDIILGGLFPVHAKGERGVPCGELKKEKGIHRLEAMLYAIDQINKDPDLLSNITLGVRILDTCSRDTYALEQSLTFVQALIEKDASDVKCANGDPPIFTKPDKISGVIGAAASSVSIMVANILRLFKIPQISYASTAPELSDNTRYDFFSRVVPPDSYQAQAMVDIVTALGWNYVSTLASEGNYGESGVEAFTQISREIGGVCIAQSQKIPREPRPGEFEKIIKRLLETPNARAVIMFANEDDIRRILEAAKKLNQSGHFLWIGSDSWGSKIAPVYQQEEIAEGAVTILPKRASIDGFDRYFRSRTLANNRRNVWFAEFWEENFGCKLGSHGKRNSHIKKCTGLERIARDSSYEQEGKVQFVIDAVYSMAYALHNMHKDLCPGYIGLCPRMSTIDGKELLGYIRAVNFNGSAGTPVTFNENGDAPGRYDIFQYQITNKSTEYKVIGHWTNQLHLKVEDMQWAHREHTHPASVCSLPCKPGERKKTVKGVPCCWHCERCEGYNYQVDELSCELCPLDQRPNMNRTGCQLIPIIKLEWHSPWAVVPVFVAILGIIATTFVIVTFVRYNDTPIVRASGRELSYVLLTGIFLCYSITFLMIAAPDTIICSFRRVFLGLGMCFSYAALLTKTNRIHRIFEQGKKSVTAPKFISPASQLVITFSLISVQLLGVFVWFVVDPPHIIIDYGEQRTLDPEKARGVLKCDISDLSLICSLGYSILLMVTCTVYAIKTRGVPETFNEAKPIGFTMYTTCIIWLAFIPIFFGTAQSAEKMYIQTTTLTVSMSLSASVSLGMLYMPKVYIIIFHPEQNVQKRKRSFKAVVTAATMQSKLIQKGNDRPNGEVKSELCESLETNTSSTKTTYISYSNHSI

concentration at 4 h [1]: 1950 ng/mL
EC50 [2]: 0.16 µM
EC50 [3]: 5.2 µM
AUC(0-inf) [4]: 10600 ng·h/mL
Tmax [5]: 3.3 h
Kp at 4 h [6]: 0.4
Activity [7]: inactive
concentration at 2 h [8]: 1040 ng/g
half-life [9]: 4.3 h
Emax [10]: 244%
Activity [11]: inactive
metabolised at 0.25 h, 5 µM [12]: 14%
clearance [13]: 15 mL/min/kg
Kp at 2 h [14]: 0.3
Activity [15]: inactive
Activity [16]: inactive
Activity [17]: inactive
Cmax [18]: 1140 ng/mL
Activity [19]: inactive
bioavailability [20]: 100%
metabolised at 0.25 h, 5 µM [21]: 8%
Activity [22]: inactive
concentration at 1 h [23]: 3810 ng/mL
Activity [24]: inactive
Activity [25]: inactive
Kp at 1 h [26]: 0.2
Activity [27]: inactive
concentration at 4 h [28]: 843 ng/g
Activity [29]: inactive
Activity [30]: inactive
Activity [31]: inactive
concentration at 2 h [32]: 3730 ng/mL
concentration at 1 h [33]: 932 ng/g
SMILES: O[C@H]1CC[C@H](n2ccc3cc(-c4ccn5c(CC(F)(F)F)cnc5c4Cl)ccc32)CC1
